# According to ChEMBL document CHEMBL5058577, “EUbOPEN Chemogenomics Library 2 (Multiplex)” (2022):
# Tested on: U2OS
# Test: Multiplex assay against U2OS
# Assay type: toxicity, cell-based
# Details: human
# Summary of the method: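 Phenotypes for tubulin, mitochondrial mass and membrane permeability are expressed as per cents of healthy-nucleus cells. Cells were stained live at seeding with Hoechst33342, BioTracker Green Microtubule Cytoskeleton Dye, MitoTracker Red and Annexin V Alexa Fluor 680, then imaged after compound addition on a CQ1 microscope at 37°C and 5% CO2. Machine-learning gating in CellPathfinder separated Hoechst high-intensity objects from normal cells, divided normal cells by nuclear state (healthy, pyknosed, fragmented) and divided pyknosed cells into mitotic or apoptotic.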
# [1] = 12 h, 1 µM, compound concentration 1 uM, replicate 1
# [2] = 12 h, 1 µM, compound concentration 1 uM, replicate 2
# [3] = 12 h, 10 µM, compound concentration 10 uM, replicate 1
# [4] = 12 h, 10 µM, compound concentration 10 uM, replicate 2
# [5] = 24 h, 1 µM, compound concentration 1 uM, replicate 1
# [6] = 24 h, 1 µM, compound concentration 1 uM, replicate 2
# [7] = 24 h, 10 µM, compound concentration 10 uM, replicate 1
# [8] = 24 h, 10 µM, compound concentration 10 uM, replicate 2
# [9] = 48 h, 1 µM, compound concentration 1 uM, replicate 1
# [10] = 48 h, 1 µM, compound concentration 1 uM, replicate 2
# [11] = 48 h, 10 µM, compound concentration 10 uM, replicate 1
# [12] = 48 h, 10 µM, compound concentration 10 uM, replicate 2
compound,measurement,setting,value
CC(C)COc1ccc(CNC(=O)N(Cc2ccc(F)cc2)C2CCN(C)CC2)cc1 [PIMAVANSERIN],Population Apoptotic (%),[1],84%
same,Population Fragmented Nuclei (%),[1],23%
same,Population Healthy Nuclei (%),[1],67%
same,Population Hoechst High Intensity Objects (%),[1],2%
same,Population Membrane Permeable-Phenotype (%),[1],6%
same,Population Mitochondria Different-Phenotype (%),[1],3%
same,Population Mitotic Cells (%),[1],16%
same,Population Normal (%),[1],97%
same,Population Pyknosed Nuclei (%),[1],9%
same,Population Tubulin-Different-Phenotype (%),[1],5%
same,Total Cell Count,[1],265
same,Population Apoptotic (%),[2],100%
same,Population Fragmented Nuclei (%),[2],11%
same,Population Healthy Nuclei (%),[2],80%
same,Population Hoechst High Intensity Objects (%),[2],0%
same,Population Mitochondria Different-Phenotype (%),[2],4%
same,Population Mitotic Cells (%),[2],0%
same,Population Normal (%),[2],99%
same,Population Pyknosed Nuclei (%),[2],7%
same,Population Tubulin-Different-Phenotype (%),[2],6%
same,Total Cell Count,[2],136
same,Population Apoptotic (%),[3],67%
same,Population Fragmented Nuclei (%),[3],23%
same,Population Healthy Nuclei (%),[3],48%
same,Population Hoechst High Intensity Objects (%),[3],5%
same,Population Membrane Permeable-Phenotype (%),[3],48%
same,Population Mitochondria Different-Phenotype (%),[3],73%
same,Population Mitotic Cells (%),[3],32%
same,Population Normal (%),[3],94%
same,Population Pyknosed Nuclei (%),[3],27%
same,Population Tubulin-Different-Phenotype (%),[3],77%
same,Total Cell Count,[3],202
same,Population Apoptotic (%),[4],71%
same,Population Fragmented Nuclei (%),[4],18%
same,Population Healthy Nuclei (%),[4],54%
same,Population Hoechst High Intensity Objects (%),[4],4%
same,Population Membrane Permeable-Phenotype (%),[4],26%
same,Population Mitochondria Different-Phenotype (%),[4],70%
same,Population Mitotic Cells (%),[4],28%
same,Population Normal (%),[4],95%
same,Population Pyknosed Nuclei (%),[4],26%
same,Population Tubulin-Different-Phenotype (%),[4],52%
same,Total Cell Count,[4],124
same,Population Apoptotic (%),[5],92%
same,Population Fragmented Nuclei (%),[5],22%
same,Population Healthy Nuclei (%),[5],67%
same,Population Hoechst High Intensity Objects (%),[5],2%
same,Population Membrane Permeable-Phenotype (%),[5],10%
same,Population Mitochondria Different-Phenotype (%),[5],4%
same,Population Mitotic Cells (%),[5],7%
same,Population Normal (%),[5],97%
same,Population Pyknosed Nuclei (%),[5],9%
same,Population Tubulin-Different-Phenotype (%),[5],6%
same,Total Cell Count,[5],294
same,Population Apoptotic (%),[6],78%
same,Population Fragmented Nuclei (%),[6],11%
same,Population Healthy Nuclei (%),[6],80%
same,Population Hoechst High Intensity Objects (%),[6],1%
same,Population Membrane Permeable-Phenotype (%),[6],11%
same,Population Mitochondria Different-Phenotype (%),[6],8%
same,Population Mitotic Cells (%),[6],21%
same,Population Normal (%),[6],98%
same,Population Pyknosed Nuclei (%),[6],8%
same,Total Cell Count,[6],163
same,Population Apoptotic (%),[7],88%
same,Population Fragmented Nuclei (%),[7],28%
same,Population Healthy Nuclei (%),[7],40%
same,Population Hoechst High Intensity Objects (%),[7],10%
same,Population Membrane Permeable-Phenotype (%),[7],32%
same,Population Mitochondria Different-Phenotype (%),[7],67%
same,Population Mitotic Cells (%),[7],11%
same,Population Normal (%),[7],89%
same,Population Pyknosed Nuclei (%),[7],31%
same,Population Tubulin-Different-Phenotype (%),[7],49%
same,Total Cell Count,[7],214
same,Population Apoptotic (%),[8],79%
same,Population Fragmented Nuclei (%),[8],16%
same,Population Healthy Nuclei (%),[8],50%
same,Population Hoechst High Intensity Objects (%),[8],3%
same,Population Membrane Permeable-Phenotype (%),[8],30%
same,Population Mitochondria Different-Phenotype (%),[8],75%
same,Population Mitotic Cells (%),[8],20%
same,Population Normal (%),[8],96%
same,Population Pyknosed Nuclei (%),[8],33%
same,Total Cell Count,[8],135
same,Population Apoptotic (%),[9],87%
same,Population Fragmented Nuclei (%),[9],19%
same,Population Healthy Nuclei (%),[9],68%
same,Population Hoechst High Intensity Objects (%),[9],2%
same,Population Membrane Permeable-Phenotype (%),[9],6%
same,Population Mitochondria Different-Phenotype (%),[9],5%
same,Population Mitotic Cells (%),[9],12%
same,Population Normal (%),[9],97%
same,Population Pyknosed Nuclei (%),[9],12%
same,Population Tubulin-Different-Phenotype (%),[9],4%
same,Total Cell Count,[9],393
same,Population Apoptotic (%),[10],92%
same,Population Fragmented Nuclei (%),[10],12%
same,Population Healthy Nuclei (%),[10],76%
same,Population Hoechst High Intensity Objects (%),[10],1%
same,Population Membrane Permeable-Phenotype (%),[10],5%
same,Population Mitotic Cells (%),[10],7%
same,Population Normal (%),[10],98%
same,Population Pyknosed Nuclei (%),[10],11%
same,Population Tubulin-Different-Phenotype (%),[10],2%
same,Total Cell Count,[10],234
same,Population Apoptotic (%),[11],98%
same,Population Fragmented Nuclei (%),[11],38%
same,Population Healthy Nuclei (%),[11],19%
same,Population Hoechst High Intensity Objects (%),[11],13%
same,Population Membrane Permeable-Phenotype (%),[11],40%
same,Population Mitochondria Different-Phenotype (%),[11],56%
same,Population Mitotic Cells (%),[11],1%
same,Population Normal (%),[11],86%
same,Population Pyknosed Nuclei (%),[11],42%
same,Population Tubulin-Different-Phenotype (%),[11],54%
same,Total Cell Count,[11],222
same,Population Apoptotic (%),[12],95%
same,Population Healthy Nuclei (%),[12],15%
same,Population Hoechst High Intensity Objects (%),[12],8%
same,Population Membrane Permeable-Phenotype (%),[12],66%
same,Population Mitochondria Different-Phenotype (%),[12],80%
same,Population Mitotic Cells (%),[12],4%
same,Population Normal (%),[12],91%
same,Population Pyknosed Nuclei (%),[12],45%
same,Population Tubulin-Different-Phenotype (%),[12],71%
same,Total Cell Count,[12],146
